ChEMBL document CHEMBL3525985, “Regiospecificity and stereospecificity of human UDP-glucuronosyltransferases in the glucuronidation of estriol, 16-epiestriol, 17-epiestriol, and 13-epiestradiol” (Drug Metab Dispos, 2013)

Legend:
Assay type in all cases: ADME
[1] = target: T1, UDP-glucuronosyltransferase 2B15 (Homo sapiens, UniProt P54855); experiment: Drug metabolism assessed as recombinant human C-terminal […]-mediated estradiol-3-glucuronide/estradiol-17-glucuronide formation at 200 uM after 15 to 60 mins by HPLC analysis in presence of UDPGA; conditions: recombinant enzyme
T1 sequence (P54855 whole entry): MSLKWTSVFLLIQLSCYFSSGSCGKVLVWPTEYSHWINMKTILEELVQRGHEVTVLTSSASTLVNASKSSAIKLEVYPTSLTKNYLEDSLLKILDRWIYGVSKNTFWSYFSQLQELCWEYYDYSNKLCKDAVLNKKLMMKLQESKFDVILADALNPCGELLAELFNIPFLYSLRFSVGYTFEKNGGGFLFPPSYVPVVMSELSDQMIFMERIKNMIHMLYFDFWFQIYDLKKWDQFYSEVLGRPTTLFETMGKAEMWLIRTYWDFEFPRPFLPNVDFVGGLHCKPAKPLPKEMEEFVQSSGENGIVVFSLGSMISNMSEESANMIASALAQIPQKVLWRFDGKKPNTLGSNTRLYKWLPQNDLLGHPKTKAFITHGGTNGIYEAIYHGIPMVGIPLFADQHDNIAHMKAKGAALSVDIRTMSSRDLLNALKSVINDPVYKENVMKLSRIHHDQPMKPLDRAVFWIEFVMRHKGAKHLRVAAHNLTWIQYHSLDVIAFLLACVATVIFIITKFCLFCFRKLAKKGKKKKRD

[2] = target: T2, UDP-glucuronosyltransferase 2B7 (Homo sapiens, UniProt P16662); experiment: Drug metabolism assessed as recombinant human C-terminal His-tagged UGT2B7-mediated estradiol-17-glucuronide formation at 200 uM after 15 to 60 mins by HPLC analysis in presence of UDPGA; conditions: recombinant enzyme
T2 sequence (P16662 whole entry): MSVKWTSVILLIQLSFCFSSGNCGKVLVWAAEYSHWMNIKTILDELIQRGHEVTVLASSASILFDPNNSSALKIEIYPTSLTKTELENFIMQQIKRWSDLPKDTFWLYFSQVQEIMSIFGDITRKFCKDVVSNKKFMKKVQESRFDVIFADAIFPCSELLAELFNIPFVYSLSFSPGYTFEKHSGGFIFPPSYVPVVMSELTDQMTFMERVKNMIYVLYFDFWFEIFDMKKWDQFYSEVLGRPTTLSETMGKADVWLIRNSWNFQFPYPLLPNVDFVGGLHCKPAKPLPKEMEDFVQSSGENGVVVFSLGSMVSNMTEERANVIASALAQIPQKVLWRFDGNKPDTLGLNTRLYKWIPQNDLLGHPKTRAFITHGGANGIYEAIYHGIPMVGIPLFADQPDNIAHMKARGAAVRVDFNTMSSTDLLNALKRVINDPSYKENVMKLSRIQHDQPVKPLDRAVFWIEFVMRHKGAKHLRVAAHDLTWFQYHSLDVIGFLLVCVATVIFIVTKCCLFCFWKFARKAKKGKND
Outline: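 Membranes (5 or 50 µg) from insect cells expressing His-tagged UGT2B7, with 200 µM aglycone in 50 mM phosphate pH 7.4, 10 mM MgCl₂, 5 mM UDPGA and 10% DMSO (final), 15–60 min at 37°C. Stopped with perchloric acid on ice, supernatant run on HPLC. Done in triplicate with no-UDPGA controls; rates normalized to relative UGT expression.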

[3] = target: T3, UDP-glucuronosyltransferase 2A1 (Homo sapiens, UniProt P0DTE4); experiment: Drug metabolism assessed as recombinant human C-terminal His-tagged UGT2A1-mediated 17-epiestriol-17-glucuronide formation at 200 uM after 15 to 60 mins by HPLC analysis in presence of UDPGA; conditions: recombinant enzyme
T3 sequence (P0DTE4 whole entry): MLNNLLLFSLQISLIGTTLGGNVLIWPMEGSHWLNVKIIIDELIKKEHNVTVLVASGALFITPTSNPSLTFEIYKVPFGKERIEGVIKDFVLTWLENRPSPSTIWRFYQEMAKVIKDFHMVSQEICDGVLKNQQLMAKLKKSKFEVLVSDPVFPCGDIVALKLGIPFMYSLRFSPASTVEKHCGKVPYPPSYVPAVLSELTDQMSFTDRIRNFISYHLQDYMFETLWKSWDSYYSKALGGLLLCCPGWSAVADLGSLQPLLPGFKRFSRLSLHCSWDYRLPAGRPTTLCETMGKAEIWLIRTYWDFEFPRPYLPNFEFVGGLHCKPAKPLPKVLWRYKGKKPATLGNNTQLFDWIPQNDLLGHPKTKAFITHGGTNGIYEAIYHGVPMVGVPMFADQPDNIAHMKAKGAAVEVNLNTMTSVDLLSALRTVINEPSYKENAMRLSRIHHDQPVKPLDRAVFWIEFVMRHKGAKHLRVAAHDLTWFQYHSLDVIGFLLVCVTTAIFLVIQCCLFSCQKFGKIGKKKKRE
Outline: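 Screening at a single substrate concentration of 200 μM, in triplicate. The reaction used 5 or 50 µg of UGT-enriched insect cell membranes in 50 mM phosphate pH 7.4 with 10 mM MgCl₂ and 5 mM UDPGA, 10% final DMSO. Incubation was 15–60 min at 37°C. Perchloric acid stopped the reaction and supernatants were analysed by HPLC. Controls lacked UDPGA. Rates were normalized to relative UGT expression level.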

[4] = target: T4, UDP-glucuronosyltransferase 2B17 (Homo sapiens, UniProt O75795); experiment: Drug metabolism assessed as recombinant human C-terminal His-tagged UGT2B17-mediated 17-epiestriol glucuronide metabolite formation after 15 to 60 mins by HPLC analysis in presence of UDPGA; conditions: recombinant enzyme
T4 sequence (O75795 whole entry): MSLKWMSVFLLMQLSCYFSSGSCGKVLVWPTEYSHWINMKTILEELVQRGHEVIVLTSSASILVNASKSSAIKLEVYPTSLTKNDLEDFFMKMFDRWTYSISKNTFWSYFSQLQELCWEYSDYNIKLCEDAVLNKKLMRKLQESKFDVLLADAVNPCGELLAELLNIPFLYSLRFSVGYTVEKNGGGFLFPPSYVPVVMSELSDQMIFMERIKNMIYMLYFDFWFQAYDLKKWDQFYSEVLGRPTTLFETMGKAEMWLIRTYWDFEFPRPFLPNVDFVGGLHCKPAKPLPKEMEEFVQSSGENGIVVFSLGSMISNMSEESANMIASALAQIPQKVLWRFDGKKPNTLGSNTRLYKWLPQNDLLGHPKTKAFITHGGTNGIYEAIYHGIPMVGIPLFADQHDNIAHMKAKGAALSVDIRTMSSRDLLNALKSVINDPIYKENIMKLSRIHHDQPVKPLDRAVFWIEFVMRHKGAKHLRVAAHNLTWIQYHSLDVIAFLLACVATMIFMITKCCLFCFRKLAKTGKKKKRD

[5] = Drug metabolism in human intestine microsomes assessed as 17-epiestriol-3-glucuronide formation after 15 to 60 mins by Michaelis-Menten equation analysis in presence of UDPGA
Outline: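 Pooled human intestine microsomes (6 donors), 0.5 or 10 µg, with alamethicin at 5% of total protein. Incubated with 50 mM phosphate pH 7.4, 10 mM MgCl₂, 5 mM UDPGA and 10% DMSO for 15–60 min at 37°C. Each glucuronide regioisomer quantified by HPLC, in triplicate, with substrate consumption at or below 10%.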

Row | Structure (SMILES) | Drug metabolism [1] | Drug metabolism [2] | Drug metabolism [3] | Drug metabolism [4] | Km [5] [µM] | Vmax [5] [pmol/min/mg]
1 | C[C@]12CC[C@@H]3c4ccc(O)cc4CC[C@H]3[C@@H]1CC[C@@H]2O [ESTRADIOL] | metabolite_detected | metabolite_detected |  |  |  | 
2 | C[C@]12CC[C@@H]3c4ccc(O)cc4CC[C@H]3[C@@H]1C[C@@H](O)[C@H]2O |  |  | metabolite_detected | metabolite_not_detected | 251 | 1239
